# Source: PubChem
# In the library only some 2.2% were active in any assay of this set; here they are far more common.
# Autophagy HCS – autophagy modulators in MEF cells, primary screen, imaging, high-content, MEF GFP-LC3; MEF GFP-LC3 puncta imaging; test concentration mostly 10 µM; calls only at 10 µM (by protocol); 190,000 compounds, 0.98% hits; AID 463193, 2010;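 active means percentage of spot-positive cells more than 3 SD above its plate mean, without a fluorescence outlier flag or 80% toxicity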;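 further: spot-positive cell cutoff set from DMSO-treated cells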
# HCT116 PTEN-null – growth suppression of PTEN-null HCT116, primary screen, cell-based, CellTiter-Glo; HCT116 PTEN-null viability, 60 h; stronger effect = lower value; viability, % at 10 µM; 140,000 compounds, 1.2% hits; AID 827, 2007;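 active means viability at or below a set limit, 4 SD under the median of all tested compounds, cut at about 3.7% in these data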;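 further: PTEN knockout HCT116 line with beta catenin targeted HCT116 as companion control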
# Dynein cargo inh – inhibitors of GR-EGFP nuclear translocation, primary screen, dynein cargo transport inhibitor project, imaging, high-content, 3617.4 mouse cells. 220,000 compounds, 0.47% hits. z-score, hits read low. test concentration mostly 20 µM; stimulated with dexamethasone, 1 µM; stronger effect = lower value;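 active means plate z-score of nuclear minus cytoplasmic receptor signal below a set negative limit, without overly bright fluorescence or cell loss, cut at about -3.5 in these data, passing the limit was not always enough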;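 further: z-score of nuclear minus cytoplasmic ring GR-EGFP intensity difference per well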
#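 Buffer or medium: tet-free medium with charcoal-stripped serum / Also added: dexamethasone agonist, 1.0 µM final, for 30 min / Timing: induction 48 h, compound 1 h, agonist 30 min / Measured by: high-content fluorescence imaging after fixation / Read-out: nuclear-to-cytoplasmic GR-EGFP distribution per well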
# bCat KO growth – primary screen for growth suppressors in beta-catenin knockout HCT116 cells (colon tumor, human) | HCT116 beta-catenin knockout viability, CellTiter-Glo, 60 h; stronger effect = lower value | viability, % at 10 µM | 140,000 compounds, 1.5% hits | AID 818, 2007;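 active means viability at or under a set limit, the compound median less 4 SD, cut at about 6% in these data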;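 further: 0% = Hyamine 1622 control at 20 µM and 100% = untreated cell control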
# SDO1 yeast rescue – growth rescue of sdo1-depleted yeast, primary screen, S. cerevisiae, bone marrow failure model; 140,000 compounds, 0.21% hits; AID 817, 2007; S. cerevisiae sdo1-depleted JHY4D growth rescue, OD600 30 h; stronger effect = higher value; pdr5 snq2 efflux-pump mutant strain; z-score at 10 µM;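 active means z-score above 3 at both the 24 hr and the 30 hr optical density reads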;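 further: z-score against mean and SD of all compound wells on the same plate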
# * marks the source's active call; other numbers are inactive results; i = inactive; . = no result shown; + = active, no number.
SMILES,Autophagy HCS,HCT116 PTEN-null,Dynein cargo inh,bCat KO growth,SDO1 yeast rescue
CC(O)CN=c1cc(-c2ccccc2)oc2ccc(Cl)cc12 (centres undefined),i,5,-0.55,5.7*,0.88
COc1ccc(C(=O)c2c(C(F)(F)F)oc3c2C(=O)c2ccccc2C3=O)cc1,i,1.8*,0.39,1.2*,-2.3
Nc1nc(-c2ccccn2)nc(N)c1Cc1ccc(Cl)cc1Cl,+,.,-0.23,.,.
COc1ccc(Nc2nc3c(C)cccc3cc2C#N)c(OC)c1,+,91,2.9,88,0.12
CC1(C)CC(NCCN2CCN(C3=CC(=C(C#N)C#N)CC(C)(C)C3)CC2)=CC(=C(C#N)C#N)C1,i,.,0.45,.,.
COc1ccc(-c2nnc3sc(-c4cccs4)nn23)cc1OC,i,86,0.46,90,-0.68
Cc1ccc(N(C)S(=O)(=O)c2cccc(C(=O)Oc3ccc4c(C)cc(=O)oc4c3)c2)cc1,i,96,-1.8,100,-1.1
Cc1cc(C)n(-c2nc(SCCN(C)C)c3c4c(sc3n2)CCCC4)n1,i,2.0*,-1.5,3.0*,-1.7
CC(=O)O/C(=C\c1cn(C(C)=O)c2ccccc12)C(=O)O,.,.,1.7,.,.
Fc1ccc(-c2csc3ncnc(Cl)c23)cc1,i,95,-2.8,98,0.01
O=S(Cc1ccccc1)CC(O)(c1ccc(Cl)cc1)c1ccc(Cl)cc1 (centres undefined),i,13,0.36,5.7*,-1.1
CCOC(=O)c1c(NC(=O)Nc2ccc(Cl)cc2)sc(C)c1C,i,94,-0.33,96,-0.11
N#Cc1cc(Cl)c(N2CCOCC2)cc1C#N,i,100,1.6,90,0.46
CCSc1nc(-c2ccccc2)nc(C(Cl)Cl)n1,i,2.0*,-0.39,4.2*,-0.74
O=C(c1ccc(-c2ccccc2)cc1)C1CCCN(C(=O)c2ccncc2)C1 (centres undefined),+,.,0.55,.,.
Cc1ccc2nc(N3CC(=O)Nc4ccccc43)nc(-c3ccccc3)c2c1,i,1.2*,1.5,1.4*,0.14
O=C(Nc1ccc(S(=O)(=O)C(F)F)cc1)c1cccc(S(=O)(=O)N2CCOCC2)c1,i,59,0.51,61,-0.66
C=CCN1C(=O)/C(=C2/Sc3ccc(OC)cc3N2C)SC1=Nc1cccc(O)c1,+,.,1.4,.,.
COC(=O)CSc1nccc(C)n1,i,.,-0.21,.,.
COc1ccc(C(=O)N2CCCC(CCC(=O)NCc3ccc(F)c(F)c3)C2)o1 (centres undefined),i,.,-0.42,.,.
O=C1c2ccccc2NC(c2ccc(-c3ccc(Br)cc3)o2)N1O (centres undefined),i,3.4*,-0.91,4.5*,-1.2
CCOC(=O)N1CCc2c(sc(NC(=O)CN3CCOCC3)c2C(=O)Nc2ccccc2)C1,+,.,-0.021,.,.
N=c1n(CC(=O)c2ccc([N+](=O)[O-])cc2)c2ccccc2n1Cc1ccc(Cl)cc1,i,1.6*,0.95,1.3*,-2.1
Cc1cc(C)n(Cc2ccc(NC(=O)c3nn(C)cc3[N+](=O)[O-])cc2)n1,i,1.8*,-1.3,5.3*,0.88
CCOC(=O)C(=O)Nc1cc(C)nn1-c1nc2ccccc2[nH]1,.,.,2.2,.,.
SMILES,Autophagy HCS,HCT116 PTEN-null,Dynein cargo inh,bCat KO growth,SDO1 yeast rescue
CCn1cc(-c2nnnn2-c2ccc(Cl)cc2)c(=O)c2ccccc21,i,91,-0.18,90,0.41
Oc1c(Cl)cc(Cl)cc1C=Nc1cc(C(F)(F)F)ccc1N1CCc2ccccc2C1,.,.,1.5,.,.
Cc1cc(NC(=O)CSc2nc3c(sc4ccccc43)c(=O)n2CCCN2CCOCC2)n[nH]1,+,91,3.1,12,1.1
CCOC(=O)C1=C(C)NC(C)=C(C(=O)OC)C1c1cccc([N+](=O)[O-])c1 (centres undefined),i,87,0.61,87,-0.92
CN(C)C=NC(=O)c1cn(-c2ccc(F)cc2)c(=O)c2ccccc12,i,.,0.72,.,.
COc1ccc(Cc2nnc(N/N=C/c3ccc(Br)cc3)[nH]c2=O)cc1OC,.,.,-1.2,.,.
